From article PMC8132106 (Cancer chemotherapy and pharmacology, 2019)
Where two headings read alike, the source gives them in different places. Blank lines part the entries; values can stand above or below the molecule they belong to.

Tests used:
mCRPC = settings: compared to placebo, cited from earlier work
AR + TNBC = settings: cited from earlier work
CYP3A4 = settings: 1μM substrate over 60 min; ref unpublished data on file; cited from earlier work
[1] = cited from earlier work
[2] = men taking 600 mg QD; cited from earlier work
CYP2C9 = settings: 1uM substrate over 60 min; ref unpublished data on file; cited from earlier work
[3] = Population PK model of seviteronel; type: in vivo, human; settings: for predicted accumulation: from simulated half-life 17.5 h
Summary of the method: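 Dense and sparse plasma concentrations (sparse from cycle 1 day 14, then every other cycle; LC-MS/MS; BQL excluded) were pooled; fed and fasted first doses counted as separate patients. One-, two- and three-compartment models with first-order or saturable absorption/elimination were tested, with exponential between-subject variability. Covariates tested: sex, body weight, prandial status, dexamethasone. Selection used OFV (−2LL; ΔOFV > 3.84, α = 0.05). Evaluation used a VPC with 200 simulated replicates (5th/50th/95th percentiles) and a split-off trough validation dataset.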

[4] = Previously reported noncompartmental clinical PK of seviteronel; type: in vivo, human; settings: with BID dosing, predicted from half-lives of 6.4 to 9.2 h
CYP2C19 = settings: 1uM substrate over 60 min; ref unpublished data on file; cited from earlier work
CYP17 lyase = settings: cited from earlier work
[5] = Noncompartmental analysis of seviteronel plasma PK in patients; type: in vivo, human
[6] = apparent oral inter-compartmental clearance
[7] = apparent oral total systemic clearance
[8] = apparent oral volume of distribution of the central compartment
[9] = apparent oral volume of distribution of the peripheral compartment
[10] = transit rate between compartments of the transit absorption model

SMILES: CNC(=O)c1ccc(N2C(=S)N(c3ccc(C#N)c(C(F)(F)F)c3)C(=O)C2(C)C)cc1F [enzalutamide]
improvement in overall survival (OS) (mCRPC; post-chemotherapy): 4.8 mo | overall reduction in risk of death (mCRPC; post-chemotherapy): 37% | improvement in overall survival (OS) (mCRPC; pre-chemotherapy): 2.4 mo | overall reduction in risk of death (mCRPC; pre-chemotherapy): 29% | radiographic progression-free survival (rPFS) (AR + TNBC; single-arm, open-label study, women with AR + (≥ 10% by IHC) TNBC): 14.7 weeks

CL/F, bootstrap mean estimate ([3]; 200 replicates): 6.89 L/h | Ka, bootstrap mean estimate ([3]; 200 replicates): 2.47 h⁻¹ | Ktr, bootstrap mean estimate ([3]; 200 replicates): 1.98 L/h | Q/F, bootstrap mean estimate ([3]; 200 replicates): 6.99 L/h | V/F, bootstrap mean estimate ([3]; 200 replicates): 99.97 L | Vp/F, bootstrap mean estimate ([3]; 200 replicates): 352.6 L | BSV on CL/F ([3]; after accounting for sex effect): 45% | Q/F, base model estimate [3, 6]: 6.99 L/h | Q/F, final model estimate [3, 6]: 6.99 L/h | CL/F, base model estimate [3, 7]: 7.15 L/h | CL/F, final model estimate [3, 7]: 6.69 L/h | V/F, base model estimate [3, 8]: 69.9 L | V/F, final model estimate [3, 8]: 99.97 L | Vp/F, base model estimate [3, 9]: 369 L | Vp/F, final model estimate [3, 9]: 343.4 L | dCLdSex, final model estimate ([3]; covariate effect on CL/F by Sex): 0.5883 | dCLdSex, bootstrap mean estimate ([3]; covariate effect on CL/F by Sex, 200 replicates): 0.559 | Between subject variability (%CV; ω) on Ka ([3]; final model): 133% | Between subject variability (%CV; ω) on Ktr ([3]; final model): 94.9% | Between subject variability (%CV; ω) on Q/F ([3]; final model): 51.5% | Between subject variability (%CV; ω) on V/F ([3]; final model): 51.4% | Between subject variability (%CV; ω) on Vp/F ([3]; final model): 35.9% | Ka, base model estimate ([3]; first-order absorption rate): 1.99 h⁻¹ | Ka, final model estimate ([3]; first-order absorption rate): 2.49 h⁻¹ | BSV on CL/F ([3]; overall, before covariates): 59.6% | Ktr, base model estimate [3, 10]: 1.99 L/h | Ktr, final model estimate [3, 10]: 1.99 L/h | predicted accumulation ([3]; with BID dosing): 164% | predicted accumulation ([3]; with QD dosing): 63% | predicted accumulation to steady-state [4]: 37–68% | food effect on PK ([5]; Study 001, fasted vs fed): no statistically-significant food effect | half-life longer with 48 h sampling than calculated with 0–24 h sampling ([5]; Study 002): ~ 60% | steady-state AUCTAU higher than first-dose AUCINF ([5]; Study 002, QD dosing): ~ 60% | accumulation at steady-state ([5]; observed plasma concentrations, Fig. 1): ~ 60%
SMILES: CC(C)[C@](O)(c1ccc2cc(OC(F)F)c(OC(F)F)cc2c1)c1c[nH]nn1 [seviteronel]
loss of substrate (CYP3A4): 57% | DLTs ([1]; 450 mg QD): no reported DLTs | time for drug-related adverse events to resolve to baseline ([1]; CRPC men treated with seviteronel): 2–3 weeks | Grade 1 events, 600 mg QD relative to 450 mg QD ([1]; women): five times more | CMAX [2]: 4403 ± 1817 ng/mL | loss of substrate (CYP2C9): 100% | BSV of V/F ([3]; before sex and body weight were included on CL/F): 62.9% | dCLdWt, final model estimate ([3]; covariate effect on CL/F by body weight): 0.2514 | dCLdWt, bootstrap mean estimate ([3]; covariate effect on CL/F by body weight, 200 replicates): 0.3595 | Between subject variability (%CV; ω) on CL/F ([3]; final model, sex and body weight on CL/F): 37.4% | loss of substrate (CYP2C19): 100% | selectivity for inhibition of CYP17 lyase versus hydroxylase (CYP17 lyase): tenfold | steady-state trough levels with vs without dexamethasone ([5]; dexamethasone 0.5 mg daily co-administration): no statistically significant differences were observed

SMILES: CC(=O)O[C@H]1CC[C@@]2(C)C(=CC[C@@H]3[C@@H]2CC[C@]2(C)C(c4cccnc4)=CC[C@@H]32)C1 [abiraterone acetate]
radiographic progression-free survival (rPFS) (AR + TNBC; in combination with prednisone, women with AR + (> 0% by IHC) TNBC): 11.2 weeks
